HUVEC prolif 384: blocks proliferation of human endothelial cells. HUVEC proliferation, CellTiter-Glo luminescence, 72 h; hits give low values. viability, % at 10 µM (by protocol). 1.1% of 86,000 active;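 active = viability at or below 30%; inactive = viability above 30%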
PTEN del growth: growth suppressors of cells with PTEN tumor suppressor deletion | HCT116 PTEN-null viability, CellTiter-Glo, 60 h; hits give low values | viability, % at 10 µM | 1.2% of 140,000 active;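 active = viability at or below a set limit, 4 SD under the median of all tested compounds, cut at about 3.7% in these data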;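 note: PTEN knockout HCT116 line with beta catenin targeted HCT116 as companion control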
H69AR inhibit: blocks growth of human H69AR lung tumor cells | H69AR lung tumor viability, ATP luminescence, 72 h; hits give low values | viability, % at 10 µM | 6% of 85,000 active | AID 598;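 active = viability at or below 40%; inactive = viability above 40%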;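 note: multidrug resistant small cell line overexpressing MRP-1 efflux transporter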
bCat KO growth: beta-catenin-lacking colon tumor cell growth suppression; 1.5% of 140,000 active; viability, % at 10 µM; HCT116 beta-catenin knockout viability, CellTiter-Glo, 60 h; hits give low values;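 active = viability at or under a set limit, the compound median less 4 SD, cut at about 6% in these data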
Fibroblast inh: blocks proliferation of human lung fibroblasts; 1.1% of 85,000 active; LL 47 human lung fibroblast viability, ATP luminescence; hits give low values; viability, % at 10 µM;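 active = viability at or below 50% in the single dose screen; inactive = viability above 50%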;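 note: compound exposure lasted 72 h before the ATP readout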
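Signal: luminescent ATP detection, CellTiter-Glo; assay system: LL 47 human lung fibroblasts; input: 1,150 cells/well; incubation: overnight cell rest, 72 h compound treatment at 37 °C; measure: % viability versus median cells-only luminescence; medium: IMEM growth medium with 15% fetal bovine serum; dosing: compound addition at 0.1% DMSO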
Large screens that a line does not name were inactive. The entries come from a sample that favours hits as a whole.

COCCN1CCn2c(nc3cc(NC(=O)NC4CCCCC4)ccc32)C1	none
Cc1ccc(Cl)cc1NC(=O)CC(O)(C(F)(F)F)C(F)(F)F	H69AR inhibit 4.5
CCn1c(=O)cc(SCC(=O)NCc2ccco2)c2ccccc21	H69AR inhibit 38.6
CCOc1ccc(C2=Nn3c(nnc3-c3ccco3)SC2)cc1	none
COC(=O)c1cc(OC)c(OC)cc1NC(=O)c1c(-c2ccccc2Cl)noc1C	H69AR inhibit 34.7 (no result: Fibroblast inh)
COCCCNC(=O)c1c(N)n(-c2ccc3c(c2)OCO3)c2nc3ccccc3nc12	H69AR inhibit 27.6
CCn1c2ccccc2c2cc(NC(=O)CSc3nnc(-c4ccc(OC)cc4)n3N)ccc21	H69AR inhibit 27
OC(CNCc1ccco1)Cn1c2ccc(Br)cc2c2cc(Br)ccc21 (stereo not drawn)	PTEN del growth 1.7, bCat KO growth 2.1 (no result: HUVEC prolif 384, H69AR inhibit, Fibroblast inh)
Cc1onc(-c2ccccc2)c1C(=O)Nc1sc2c(c1C#N)CCC2	H69AR inhibit 16
COC(=O)c1cc(=O)nc2sc(-c3cccs3)nn12	none
O=S(=O)(/C(=C/c1ccc(C(F)(F)F)cc1)c1nc2ccccc2[nH]1)c1ccccc1	PTEN del growth 1.6, bCat KO growth 1.5 (no result: HUVEC prolif 384, H69AR inhibit, Fibroblast inh)
COc1cc2c(cc1OC)C(c1ccccc1)N(C(=O)CCl)CC2 (stereo not drawn)	PTEN del growth 2.0, bCat KO growth 1.9 (no result: HUVEC prolif 384, H69AR inhibit, Fibroblast inh)
CCOC(=O)c1csc(NC(=O)CSc2nnnn2-c2ccc(OC)cc2)n1	none (no result: HUVEC prolif 384, H69AR inhibit, Fibroblast inh)
CCc1ccc(OCC(=O)NC(=S)Nc2ccc(C(C)=O)cc2)c(Br)c1	none (no result: HUVEC prolif 384, H69AR inhibit, Fibroblast inh)
CCOC(=O)N1CCN(C(=O)N2CCOCC2)CC1	none
COc1cccc(-c2cc(C(=O)Nc3c(C)nn(Cc4ccccc4C)c3C)no2)c1	none (no result: Fibroblast inh)
Cn1c(NCc2cccs2)nc2ccccc21	none
COc1ccc(-c2cc3ccccc3oc2=O)cc1NC(=O)c1ccc([N+](=O)[O-])o1	none (no result: HUVEC prolif 384, H69AR inhibit, Fibroblast inh)
Cc1cccc(NC(=O)c2ccc([N+](=O)[O-])s2)c1C	PTEN del growth 2.2, bCat KO growth 2.9 (no result: HUVEC prolif 384, H69AR inhibit, Fibroblast inh)
CCOc1cc2nc(-c3ccc(OC)c(OC)c3)nc(NCCCN3CCOCC3)c2cc1OC	H69AR inhibit 18
CCN(CC)c1ccc(NC(=O)c2c(OC)cccc2OC)c(C)c1	none
Cc1cccc(/C=C(\c2nc3ccccc3[nH]2)S(=O)(=O)c2ccccc2)c1	PTEN del growth 0.9, bCat KO growth 1.9 (no result: HUVEC prolif 384, H69AR inhibit, Fibroblast inh)
CCN(CC)c1ccc(/C=N/N2CCOCC2)c(O)c1	none (no result: HUVEC prolif 384, H69AR inhibit, Fibroblast inh)
CCOc1cnn(-c2cc(Oc3ccc(C)cc3)ncn2)c(=O)c1Cl	none (no result: HUVEC prolif 384, H69AR inhibit, Fibroblast inh)
Cc1nc2ncnn2c(N2CCN(c3cccc(C(F)(F)F)c3)CC2)c1C	H69AR inhibit 33
Oc1c(C(c2cccs2)N2CCN(c3ccccc3)CC2)ccc2cccnc12 (stereo not drawn)	bCat KO growth 3.0 (no result: HUVEC prolif 384, H69AR inhibit, Fibroblast inh)
Cc1cc(Cl)c(OCCCNCc2ccccc2)c(Br)c1	PTEN del growth 1.2, bCat KO growth 1.5 (no result: HUVEC prolif 384, H69AR inhibit, Fibroblast inh)
Cc1ccc(Nc2nc(CSc3nnc(-c4ccncc4)n3C)cs2)cc1	none (no result: HUVEC prolif 384, H69AR inhibit, Fibroblast inh)
Fc1cccc(NCc2ccoc2)c1	none
COc1ccc(-c2oc3ncnc(NCCCN4CCOCC4)c3c2-c2ccc(OC)cc2)cc1	H69AR inhibit 5.7
COc1cccc(-c2noc(N)c2C#N)c1	H69AR inhibit 28
Cc1ccc(C2c3c(oc4ccccc4c3=O)C(=O)N2c2nnc(C(C)C)s2)o1 (stereo not drawn)	H69AR inhibit 8.4
CCn1c(=N)n(CC(=O)C23CC4CC(CC(C4)C2)C3)c2ccccc21	HUVEC prolif 384 3.4, H69AR inhibit 29
Cc1ccc(OCc2nnc(SCC(=O)CC(=O)Nc3ccccc3)o2)cc1	none
O=C(Nc1ccc2c(c1)nc1n2CCN(Cc2ccccc2)C1)NC1CCCCC1	H69AR inhibit 20
Cc1ccccc1C1C(C#N)=C2N=C(N)c3c(sc4c3CCCCC4)N2C2=C1C(=O)CCC2 (stereo not drawn)	none (no result: HUVEC prolif 384, H69AR inhibit, Fibroblast inh)
Nc1nonc1C(=O)NCCNCc1c(OCc2ccccc2F)ccc2ccccc12	H69AR inhibit 11.7
CC1CCN(c2c(NCc3ccc(C(=O)N4c5ccccc5CC4C)cc3)c(=O)c2=O)CC1 (stereo not drawn)	H69AR inhibit 33.6
O=C(Nc1cnccn1)c1csc2ccccc12	none
COc1cccc(NC(=O)NC2(C(F)(F)F)Oc3ccccc3O2)c1	H69AR inhibit 23
COC(=O)c1c(C#N)c(N)nc2c1CCC2	none
Cc1cccc(/C(N)=N/OC(=O)CCC2CCCCC2)c1	none (no result: HUVEC prolif 384, H69AR inhibit, Fibroblast inh)
COc1ccc(-c2cc(-c3ccccc3)c(C#N)c(S(C)(=O)=O)n2)cc1	HUVEC prolif 384 26.0, PTEN del growth 0.9, H69AR inhibit 3.6, bCat KO growth 1.1
COc1ccc(NC(=O)CSc2nc(C)c3c(c2C#N)CCCC3)cc1	none
c1ccc(Cn2c(CNc3nc4ccccc4n3CCN3CCCCC3)nc3ccccc32)cc1	HUVEC prolif 384 15, H69AR inhibit 9.6
NCCc1nnc(SCc2ccccc2)o1	none
COc1ccc(C)cc1N1C(=N)/C(=C2/Nc3ccccc3S2)C(c2ccccc2)C1=O (stereo not drawn)	PTEN del growth 1.7, bCat KO growth 1.6 (no result: HUVEC prolif 384, H69AR inhibit, Fibroblast inh)
COc1cc2nc(NCC3CCCO3)n3nc(-c4cccnc4)nc3c2cc1OC (stereo not drawn)	H69AR inhibit 20.9
Cc1nn(-c2ccccc2)c(Cl)c1C1C(C#N)=C(N)Oc2c1c(C)nn2-c1ccccc1 (stereo not drawn)	H69AR inhibit 5.1
CCN(CC)c1ccc(NC(=O)c2cccc(OC)c2)c(C)c1	H69AR inhibit 18.7
CCN1CCc2c(sc(NC(=O)Nc3ccc(Cl)c(Cl)c3)c2C(N)=O)C1	PTEN del growth 3.8 (no result: HUVEC prolif 384, H69AR inhibit, Fibroblast inh)
CCOc1cc(C#N)c(NC(=O)CSc2nnnn2-c2ccc(OC)cc2)cc1OCC	H69AR inhibit 36
COc1ccc2c(c1)c(=O)oc1cc(OCC(=O)N3CCc4ccccc4C3)ccc12	H69AR inhibit 28.8
NC(=O)c1ccc(N=Cc2ccc([N+](=O)[O-])s2)cc1	PTEN del growth 1.3, bCat KO growth 1.6 (no result: HUVEC prolif 384, H69AR inhibit, Fibroblast inh)
COc1cc(CNCCc2ccc(S(N)(=O)=O)cc2)ccc1OCC(=O)NC1CCCCC1	none (no result: HUVEC prolif 384, H69AR inhibit, Fibroblast inh)
CCOc1ccc(C2C=C(c3ccc(C)cc3)Nc3ncnn32)cc1 (stereo not drawn)	none
COc1nnnc2c1sc1nc(N3CCOCC3)c3c(c12)CC(C)(C)OC3	none (no result: PTEN del growth, bCat KO growth)
CCOc1cc(-c2c(C)c(C)nc(N)c2C#N)ccc1O	none
CCOc1ccc2[nH]c(=O)c(CN(CCc3ccccc3)C(=O)N3CCCC3)cc2c1	none (no result: HUVEC prolif 384, H69AR inhibit, Fibroblast inh)
N#C/C(=C\c1ccc(Cl)s1)C(=O)N1CCN(c2ccccc2)CC1	none (no result: HUVEC prolif 384, H69AR inhibit, Fibroblast inh)
CC(C)(C)c1nnc2sc(SCC(=O)c3cccs3)nn2c1=O	H69AR inhibit 14
O=C(Nc1ccc2nc(-c3cccnc3)[nH]c2c1)C1CCCCC1	H69AR inhibit 25.3
CCc1cc2c(=O)n(Cc3ccco3)c(SCC(=O)N3CCCc4ccccc43)nc2s1	none
Cc1coc2c(C)c3oc(=O)c4c(c3cc12)CCCC4	H69AR inhibit 21 (no result: PTEN del growth, bCat KO growth)
CC(C)C(C(=O)Nc1ccc(N2CCOCC2)cc1)N1C(=O)c2ccccc2C1=O (stereo not drawn)	none
Cc1ccc(C2=CC(c3cccs3)n3nnnc3N2)cc1 (stereo not drawn)	none (no result: HUVEC prolif 384, H69AR inhibit, Fibroblast inh)
COC(=O)c1cnn(-c2nc(OC)cc(OC)n2)c1C	none (no result: HUVEC prolif 384, H69AR inhibit, Fibroblast inh)

From PubChem
